Consider 19 molecules from ChEMBL document CHEMBL1772978, “Exploration of the activity of 7-pyrrolidino-8-methoxyisothiazoloquinolones against methicillin-resistant Staphylococcus aureus (MRSA)” (J Med Chem, 2011).

In brackets after ≈: the same amount, converted by molar mass.

Series [1] has as its system Staphylococcus aureus. Nature of the series: Antibacterial activity against methicillin-sensitive Staphylococcus aureus ATCC 29213 after 24 hrs by microdilution method. The class given is functional. The settings on record: ATCC 29213, 24 h. The essentials:
(§1)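 MIC taken as the lowest concentration with no visible bacterial growth after 18-24 h at 37 °C, given in μg/mL; modal value of multiple experiments.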
For orientation: In broth dilution the organism is exposed to a series of concentrations in liquid medium.

A further series has as its system Escherichia coli. Nature of the series: Antibacterial activity against Escherichia coli ATCC25922 after 24 hrs by microdilution method. The series is classed as functional. The settings on record: ATCC25922, 24 h. In a few lines: as §1
In series [2] the test system is Staphylococcus aureus. In words: Antibacterial activity against methicillin- and quinolone-resistant Staphylococcus aureus ATCC700699 after 24 hrs by microdilution method. The settings on record: ATCC700699, 24 h. The series is classed as functional. The essentials:
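Broth microdilution; MIC read as the lowest compound concentration that prevents visible bacterial growth after incubation at 37 °C for 18–24 h, and expressed in μg/mL.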

A short description of series [3]: Cytotoxicity against human Hep2 cells after 72 hrs by alamar blue assay. The series is classed as cell-based. The settings on record: HEp-2 cells. Background: The colour change of resazurin is a common sign of viable cells or microbes.

The term MIC denotes the least concentration at which growth counts as inhibited. A low value points to inhibition by little substance. The term CC50 denotes the concentration that lowers cell viability or growth by half. Read a low CC50 as greater toxicity to the cells. For the molecule `COc1c(N2CCNCC2)c(F)cc2c(=O)c3c(=O)[nH]sc3n(C3CC3)c12`, the figures for the minimum inhibitory concentration (MIC) in the series on Staphylococcus aureus [1], against Escherichia coli and in the series on Staphylococcus aureus [2] were 0.06 µg/mL (≈ 0.154 µM), 0.03 µg/mL (≈ 0.0768 µM) and 4 µg/mL (≈ 10.2 µM), respectively. The molecule further had a CC50 at 72 h in series [3] of 27 µM.
In the case of `COc1c(N2CC[C@@H](N)C2)c(F)cc2c(=O)c3c(=O)[nH]sc3n(C3CC3)c12`, the MIC in the series with Staphylococcus aureus [1] worked out at 0.03 µg/mL (≈ 0.0768 µM); with Escherichia coli, 0.008 µg/mL (≈ 0.0205 µM); with Staphylococcus aureus [2], 2 µg/mL (≈ 5.12 µM). In series [3], this molecule returned a 50% cytotoxic concentration (CC50) at 72 h of 25 µM.
For `COc1c(N2CC[C@H](N)C2)c(F)cc2c(=O)c3c(=O)[nH]sc3n(C3CC3)c12`, the MIC against Staphylococcus aureus [1] was found to be 0.008 µg/mL (≈ 0.0205 µM); against Escherichia coli, 0.008 µg/mL (≈ 0.0205 µM); in the series with Staphylococcus aureus [2], 0.5 µg/mL (≈ 1.28 µM). In addition, the midpoint of cytotoxicity in series [3], the CC50 at 72 h, lay at 19 µM.
For the molecule `CN[C@@H]1CCN(c2c(F)cc3c(=O)c4c(=O)[nH]sc4n(C4CC4)c3c2OC)C1`, the minimal inhibitory concentration (MIC) in the series with Staphylococcus aureus [1] was 0.006 µg/mL (≈ 0.0148 µM); in the series on Escherichia coli it was 0.06 µg/mL (≈ 0.148 µM); against Staphylococcus aureus [2] it was 4 µg/mL (≈ 9.89 µM). Moreover, the CC50 at 72 h in series [3] stood at 42 µM.
As to `CN[C@H]1CCN(c2c(F)cc3c(=O)c4c(=O)[nH]sc4n(C4CC4)c3c2OC)C1`, the values for the MIC in the series with Staphylococcus aureus [1], in the series with Escherichia coli and with Staphylococcus aureus [2] were 0.03 µg/mL (≈ 0.0742 µM), 0.06 µg/mL (≈ 0.148 µM) and 2 µg/mL (≈ 4.94 µM), respectively. In addition, in series [3], it took 41 µM to reach half-maximal cytotoxicity (CC50 at 72 h).
In the case of `COc1c(N2CC[C@H](CN)C2)c(F)cc2c(=O)c3c(=O)[nH]sc3n(C3CC3)c12`, the values for the minimal inhibitory concentration (MIC) against Staphylococcus aureus [1], against Escherichia coli and with Staphylococcus aureus [2] were 0.008 µg/mL (≈ 0.0198 µM), 0.03 µg/mL (≈ 0.0742 µM) and 0.25 µg/mL (≈ 0.618 µM), respectively. Further, the CC50 at 72 h in series [3] turned out to be 11 µM.
`COc1c(N2CC[C@@H](CN)C2)c(F)cc2c(=O)c3c(=O)[nH]sc3n(C3CC3)c12`: the minimal inhibitory concentration (MIC) was found to be 0.008 µg/mL (≈ 0.0198 µM) in the series on Staphylococcus aureus [1], 0.004 µg/mL (≈ 0.00989 µM) in the series with Escherichia coli and 0.25 µg/mL (≈ 0.618 µM) against Staphylococcus aureus [2]. In addition, in series [3], it took 11 µM to reach half-maximal cytotoxicity (CC50 at 72 h).
For `CNC[C@@H]1CCN(c2c(F)cc3c(=O)c4c(=O)[nH]sc4n(C4CC4)c3c2OC)C1`, the results for the minimum inhibitory concentration (MIC) in the series on Staphylococcus aureus [1], against Escherichia coli and in the series with Staphylococcus aureus [2] were 0.008 µg/mL (≈ 0.0191 µM), 0.06 µg/mL (≈ 0.143 µM) and 0.5 µg/mL (≈ 1.19 µM), respectively. Further, in series [3], it took 28 µM to reach half-maximal cytotoxicity (CC50 at 72 h).
On to `COc1c(N2CC[C@@H](CNCCF)C2)c(F)cc2c(=O)c3c(=O)[nH]sc3n(C3CC3)c12`, for which the MIC against Staphylococcus aureus [1] came out at 0.008 µg/mL (≈ 0.0178 µM); in the series on Escherichia coli, 0.03 µg/mL (≈ 0.0666 µM); against Staphylococcus aureus [2] it was 0.13 µg/mL (≈ 0.289 µM). For the same molecule, the CC50 at 72 h in series [3] was 18 µM.
As to `COc1c(N2CC[C@@H](CNC(C)C)C2)c(F)cc2c(=O)c3c(=O)[nH]sc3n(C3CC3)c12`, the MIC against Staphylococcus aureus [1] was determined as 0.02 µg/mL (≈ 0.0448 µM); in the series on Escherichia coli it was 0.06 µg/mL (≈ 0.134 µM); against Staphylococcus aureus [2] it was 0.5 µg/mL (≈ 1.12 µM). In addition, in series [3], it took 33 µM to reach half-maximal cytotoxicity (CC50 at 72 h).
On the same counts, the results for `COc1c(N2CC[C@@H](CNC3CC3)C2)c(F)cc2c(=O)c3c(=O)[nH]sc3n(C3CC3)c12` are 0.004 µg/mL (≈ 0.009 µM), 0.03 µg/mL (≈ 0.0675 µM), 0.06 µg/mL (≈ 0.135 µM) and 23 µM.
`COc1c(N2CC[C@@H](CN(C)C)C2)c(F)cc2c(=O)c3c(=O)[nH]sc3n(C3CC3)c12`: the minimal inhibitory concentration (MIC) against Staphylococcus aureus [1] was 0.06 µg/mL (≈ 0.139 µM); against Escherichia coli, 0.13 µg/mL (≈ 0.301 µM); in the series on Staphylococcus aureus [2] it was 4 µg/mL (≈ 9.25 µM). The CC50 at 72 h in series [3] is greater than 100 µM.
In the same order, the values of `COc1c(N2CC[C@@H]([C@@H](C)N)C2)c(F)cc2c(=O)c3c(=O)[nH]sc3n(C3CC3)c12` are 0.02 µg/mL (≈ 0.0478 µM), 0.03 µg/mL (≈ 0.0717 µM), 0.25 µg/mL (≈ 0.597 µM) and 33 µM.
In the same order, the values of `COc1c(N2CC[C@H]([C@@H](C)N)C2)c(F)cc2c(=O)c3c(=O)[nH]sc3n(C3CC3)c12` are 0.02 µg/mL (≈ 0.0478 µM), 0.06 µg/mL (≈ 0.143 µM), 1 µg/mL (≈ 2.39 µM) and 51 µM.
Turning to `COc1c(N2CC[C@H]([C@H](C)N)C2)c(F)cc2c(=O)c3c(=O)[nH]sc3n(C3CC3)c12`, the MIC worked out at 0.03 µg/mL (≈ 0.0717 µM) against Staphylococcus aureus [1], 0.06 µg/mL (≈ 0.143 µM) against Escherichia coli and 1 µg/mL (≈ 2.39 µM) with Staphylococcus aureus [2]. Moreover, in series [3], the midpoint of cytotoxicity, the CC50 at 72 h, lay at 15 µM.
Regarding `CN[C@H](C)[C@@H]1CCN(c2c(F)cc3c(=O)c4c(=O)[nH]sc4n(C4CC4)c3c2OC)C1`, the results for the MIC against Staphylococcus aureus [1], with Escherichia coli and against Staphylococcus aureus [2] were 0.02 µg/mL (≈ 0.0462 µM), 0.06 µg/mL (≈ 0.139 µM) and 0.5 µg/mL (≈ 1.16 µM), respectively. The molecule also registered a cytotoxic concentration (CC50) at 72 h in series [3] of 29 µM.
In the case of `CCN[C@@H](C)[C@@H]1CCN(c2c(F)cc3c(=O)c4c(=O)[nH]sc4n(C4CC4)c3c2OC)C1`, the values for the minimum inhibitory concentration (MIC) in the series with Staphylococcus aureus [1], against Escherichia coli and against Staphylococcus aureus [2] were 0.004 µg/mL (≈ 0.00896 µM), 0.06 µg/mL (≈ 0.134 µM) and 0.13 µg/mL (≈ 0.291 µM), respectively. In addition, the CC50 at 72 h in series [3] is 27 µM.
Turning to `COc1c(N2CC[C@@H]([C@@H](C)NCCF)C2)c(F)cc2c(=O)c3c(=O)[nH]sc3n(C3CC3)c12`, the minimal inhibitory concentration (MIC) amounted to 0.004 µg/mL (≈ 0.00861 µM) with Staphylococcus aureus [1], 0.06 µg/mL (≈ 0.129 µM) in the series with Escherichia coli and 0.25 µg/mL (≈ 0.538 µM) in the series with Staphylococcus aureus [2]. The same molecule displayed a CC50 at 72 h in series [3] of 74 µM.
For `COc1c(N2CC[C@@H]([C@H](C)N(C)C)C2)c(F)cc2c(=O)c3c(=O)[nH]sc3n(C3CC3)c12`, the results for the minimal inhibitory concentration (MIC) with Staphylococcus aureus [1], against Escherichia coli and with Staphylococcus aureus [2] were 0.008 µg/mL (≈ 0.0179 µM), 0.06 µg/mL (≈ 0.134 µM) and 0.5 µg/mL (≈ 1.12 µM), respectively. Besides, the cytotoxic concentration (CC50) at 72 h in series [3] worked out at 39 µM.
